Assay results pooled from the literature.
PFF0160c: Dihydroorotate dehydrogenase (quinone), mitochondrial (PFF0160c, Plasmodium falciparum, UniProt Q08210)
SIGMAR1: Sigma non-opioid intracellular receptor 1 (SIGMAR1, Homo sapiens, UniProt Q99720)
Nectin-4: Nectin-4 (Homo sapiens, UniProt Q96NY8)
PFF0160c E182D: Dihydroorotate dehydrogenase (quinone), mitochondrial (PFF0160c, Plasmodium falciparum, UniProt Q08210, E182D)

| SMILES | target | test | quantity | value |
| --- | --- | --- | --- | --- |
| CC(CNCc1cn(Cc2cc(Br)cc(Br)c2)c2ccccc12)CNc1cc(=O)c2ccccc2[nH]1 (stereo not drawn) | PFF0160c | enzyme activity, inhibitor, absorbance | IC50 | 2720 nM |
| CN1CCN(C2=Nc3cc(Cl)ccc3Nc3ccccc32)CC1 | SIGMAR1 | ligand displacement, radioligand | Ki | > 10000 nM |
| CCCCOc1ccccc1C(=O)NCc1csc(-c2ccccc2)n1 | PFF0160c | enzyme activity, inhibitor, absorbance | IC50 | 421 nM |
| Fc1ccc([C@@H]2CCNC[C@H]2COc2ccc3c(c2)OCO3)cc1 | SIGMAR1 | ligand displacement, radioligand | Ki | 365 nM |
| CCCC[C@@H]1NC(=O)[C@H](Cc2ccc(O)cc2)NC(=O)[C@@H]2CCCN2C(=O)[C@H](CC(=O)O)NC(=O)[C@H](C)NC(=O)[C@H](Cc2ccccc2)NC(=O)[C@@H]2CSCCC(=O)N3CN(CN(C3)C(=O)CCSC[C@H](NC(C)=O)C(=O)N[C@@H](CC(C)(C)C)C(=O)N3CCC[C@H]3C(=O)N[C@@H](CCC(=O)O)C(=O)N[C@H](CCCCNC(=O)CCc3cn(CCOCCOCCOCCOCCOCCC(=O)N[C@H]4CSCCC(=O)N5CN6CN(C5)C(=O)CCSC[C@H](NC(=O)[C@@H](CC(=O)O)NC(=O)[C@H](Cc5cccc7ccccc57)NC(=O)[C@@H]5CCCN5C4=O)C(=O)N[C@@H](CCSC)C(=O)N[C@@H](CCCCNC(=N)N)C(=O)N[C@@H](CC(=O)O)C(=O)N[C@@H](Cc4c[nH]c5ccccc45)C(=O)N[C@@H](CO)C(=O)N[C@@H]([C@@H](C)O)C(=O)N4CCC[C@H]4C(=O)N4C[C@H](O)C[C@H]4C(=O)N[C@@H](Cc4c[nH]c5ccccc45)C(=O)N[C@H](C(N)=O)CSCCC6=O)nn3)C(=O)N3CCC[C@H]3C(=O)N[C@@H](Cc3ccc(O)cc3)C(=O)N2)C(=O)CCSC[C@@H](C(N)=O)NC1=O | Nectin-4 | binding, SPR | Kd | 2 nM |
| COc1cc(Nc2ccnc3cc(-c4ccncc4)ccc23)cc(OC)c1OC | PFF0160c E182D | enzyme activity, inhibitor, absorbance | IC50 | 1510 nM |
| CCCC[C@@H]1NC(=O)[C@H](Cc2ccc(O)cc2)NC(=O)[C@@H]2CCCN2C(=O)[C@H](CC(=O)O)NC(=O)[C@H](C)NC(=O)[C@H](Cc2ccccc2)NC(=O)[C@@H]2CSCCC(=O)N3CN(CN(C3)C(=O)CCSC[C@@H](C(=O)N[C@@H](C)C(N)=O)NC1=O)C(=O)CCSC[C@H](NC(C)=O)C(=O)N[C@@H](CC(C)(C)C)C(=O)N1CCC[C@H]1C(=O)N[C@@H](CCC(=O)O)C(=O)N[C@H](CCCCNC(=O)CCc1cn(CCOCCOCCOCCOCCOCCC(=O)NCCCC[C@H]3NC(=O)[C@H](Cc4cccc5ccccc45)NC(=O)[C@@H]4CCCN4C(=O)CCSCCC(=O)N4CN5CN(C4)C(=O)CCSC[C@H](NC3=O)C(=O)N[C@@H](CCSC)C(=O)N[C@@H](CCCCNC(=N)N)C(=O)N[C@@H](CC(=O)O)C(=O)N[C@@H](Cc3c[nH]c4ccccc34)C(=O)N[C@@H](CO)C(=O)N[C@@H]([C@@H](C)O)C(=O)N3CCC[C@H]3C(=O)N3C[C@H](O)C[C@H]3C(=O)N[C@@H](Cc3c[nH]c4ccccc34)C(=O)N[C@H](C(N)=O)CSCCC5=O)nn1)C(=O)N1CCC[C@H]1C(=O)N[C@@H](Cc1ccc(O)cc1)C(=O)N2 | Nectin-4 | binding, SPR | Kd | 2.2 nM |
| COCC(C)n1c(SCC(=O)Nc2cc(C(F)(F)F)ccc2Cl)nc2ccccc2c1=O (stereo not drawn) | PFF0160c | enzyme activity, inhibitor, absorbance | IC50 | 626 nM |
| COC(=O)C1(c2ccc(C)cc2)CC1CN1CCC(O)(c2ccccc2)CC1 (stereo not drawn) | SIGMAR1 | ligand displacement, radioligand | Ki | 18.7 nM |
| N[C@@H](CC(=O)O)C(=O)O | tar (Salmonella enterica, UniProt P02941, E302Q/E491Q) | binding | Kd | 1000 nM |
| Oc1cc(NC[C@H]2CCC[C@@H]2NCc2cc(Br)cc(Br)c2)nc2ccccc12 | PFF0160c E182D | enzyme activity, inhibitor, absorbance | IC50 | > 10000 nM |
| Cc1nccn1CC1CCc2c(c3ccccc3n2C)C1=O (stereo not drawn) | SIGMAR1 | ligand displacement, radioligand | Ki | 6510 nM |
| CCCC[C@@H]1NC(=O)[C@H](Cc2ccc(O)cc2)NC(=O)[C@@H]2CCCN2C(=O)[C@H](CCC(=O)O)NC(=O)[C@H](C)NC(=O)[C@H](Cc2ccccc2)NC(=O)[C@@H]2CSCCC(=O)N3CN(CN(C3)C(=O)CCSC[C@H](NC(C)=O)C(=O)N[C@@H](CC(C)(C)C)C(=O)N3CCC[C@H]3C(=O)N[C@@H](CCC(=O)O)C(=O)N[C@H](CCCCNC(=O)CCc3cn(CCOCCOCCOCCOCCOCCC(=O)N[C@H]4CSCCC(=O)N5CN6CN(C5)C(=O)CCSC[C@H](NC(=O)[C@@H](CC(=O)O)NC(=O)[C@H](Cc5cccc7ccccc57)NC(=O)[C@@H]5CCCN5C4=O)C(=O)N[C@@H](CCSC)C(=O)N[C@@H](CCCCNC(=N)N)C(=O)N[C@@H](CC(=O)O)C(=O)N[C@@H](Cc4c[nH]c5ccccc45)C(=O)N[C@@H](CO)C(=O)N[C@@H]([C@@H](C)O)C(=O)N4CCC[C@H]4C(=O)N4C[C@H](O)C[C@H]4C(=O)N[C@@H](Cc4c[nH]c5ccccc45)C(=O)N[C@H](C(N)=O)CSCCC6=O)nn3)C(=O)N3CCC[C@H]3C(=O)N[C@@H](Cc3ccc(O)cc3)C(=O)N2)C(=O)CCSC[C@@H](C(N)=O)NC1=O | Nectin-4 | binding, SPR | Kd | 2.5 nM |
| COc1cc2c(cc1OC)C(=O)C(CC1CCN(Cc3ccccc3)CC1)C2 (stereo not drawn) | SIGMAR1 | ligand displacement, radioligand | Ki | 19.1 nM |
| CCCC[C@@H]1NC(=O)[C@H](Cc2ccc(O)cc2)NC(=O)[C@@H]2CCCN2C(=O)[C@H](CC(=O)O)NC(=O)[C@H](C)NC(=O)[C@H](Cc2ccccc2)NC(=O)[C@@H]2CSCCC(=O)N3CN(CN(C3)C(=O)CCSC[C@H](NC(C)=O)C(=O)N[C@@H](CC(C)(C)C)C(=O)N3CCC[C@H]3C(=O)N[C@@H](CCC(=O)O)C(=O)N[C@H](CCCCNC(=O)CCc3cn(CCOCCOCCOCCN(CCOCCOCCOCCC(=O)N[C@H]4CSCCC(=O)N5CN6CN(C5)C(=O)CCSC[C@H](NC(=O)[C@@H](CC(=O)O)NC(=O)[C@H](Cc5cccc7ccccc57)NC(=O)[C@@H]5CCCN5C4=O)C(=O)N[C@@H](CCSC)C(=O)N[C@@H](CCCCNC(=N)N)C(=O)N[C@@H](CC(=O)O)C(=O)N[C@@H](Cc4c[nH]c5ccccc45)C(=O)N[C@@H](CO)C(=O)N[C@@H]([C@@H](C)O)C(=O)N4CCC[C@H]4C(=O)N4C[C@H](O)C[C@H]4C(=O)N[C@@H](Cc4c[nH]c5ccccc45)C(=O)N[C@H](C(N)=O)CSCCC6=O)CCOCCOCCOCCn4cc(CCC(=O)NCCCC[C@H]5NC(=O)[C@H](CCC(=O)O)NC(=O)[C@@H]6CCCN6C(=O)[C@H](CC(C)(C)C)NC(=O)[C@@H](NC(C)=O)CSCCC(=O)N6CN7CN(C6)C(=O)CCSC[C@H](NC(=O)[C@H](Cc6ccc(O)cc6)NC(=O)[C@@H]6CCCN6C5=O)C(=O)N[C@@H](Cc5ccccc5)C(=O)N[C@@H](C)C(=O)N[C@@H](CC(=O)O)C(=O)N5CCC[C@H]5C(=O)N[C@@H](Cc5ccc(O)cc5)C(=O)N[C@@H](CCCC)C(=O)N[C@H](C(N)=O)CSCCC7=O)nn4)nn3)C(=O)N3CCC[C@H]3C(=O)N[C@@H](Cc3ccc(O)cc3)C(=O)N2)C(=O)CCSC[C@@H](C(N)=O)NC1=O | Nectin-4 | binding, SPR | Kd | 3.9 nM |
